The structures appear in SMILES notation. The source made the active and inactive calls. The rule behind the calls is not given here.

Data set [1] is described as follows: Inhibition of HDAC in human HeLa cell nuclear extract using […] as substrate after 30 mins by fluorescence assay. The class given is cell-free. The gist of the method:
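HeLa nuclear extract was incubated with fluorometric HDAC substrate in assay buffer at 37°C for 30 min. Lysine developer was then added for a further 30 min at 37°C. Fluorescence was read at ex 355/em 460 nm. Negative controls lacked extract, substrate, or both.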

The test system of data set [2] is PC-3. The data set is described as follows: cells. Type of data set: functional. To be noted: Homo sapiens, PC-3, 48 h.
The test system of a further data set is A549. The data set is described as follows: cells. The class given is functional. The following applies: Homo sapiens, A549, 48 h.
A further data set concerns MDA-MB-231. Briefly: cells. The class given is functional. The following applies: Homo sapiens, MDA-MB-231, 48 h.
In another data set the test system is ASPC1. The data set is described as follows: cells. Type of data set: functional. To be noted: Homo sapiens, ASPC1, 48 h.
The target in a further data set is Histone deacetylase 2 (Homo sapiens, UniProt Q92769). Briefly: Inhibition of recombinant human full length HDAC2 using Fluor-de-Lys as substrate after 60 mins by spectrofluorimetric analysis.
Histone deacetylase 2, sequence (Q92769 whole entry): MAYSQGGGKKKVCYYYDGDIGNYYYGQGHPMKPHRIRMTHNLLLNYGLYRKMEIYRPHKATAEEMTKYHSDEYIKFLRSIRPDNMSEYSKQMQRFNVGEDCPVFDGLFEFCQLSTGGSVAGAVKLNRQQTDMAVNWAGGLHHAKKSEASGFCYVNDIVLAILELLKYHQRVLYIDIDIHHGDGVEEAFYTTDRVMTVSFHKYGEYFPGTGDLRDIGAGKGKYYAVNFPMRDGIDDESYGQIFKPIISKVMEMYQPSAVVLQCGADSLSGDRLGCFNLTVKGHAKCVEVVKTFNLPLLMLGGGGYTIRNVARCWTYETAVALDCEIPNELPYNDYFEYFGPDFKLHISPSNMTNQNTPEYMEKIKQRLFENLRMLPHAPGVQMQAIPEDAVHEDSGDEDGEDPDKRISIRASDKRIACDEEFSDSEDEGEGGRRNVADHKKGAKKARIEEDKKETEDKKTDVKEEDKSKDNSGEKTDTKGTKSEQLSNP
The next data set addresses Histone deacetylase 1 (Homo sapiens, UniProt Q13547). The data set is described as follows: Inhibition of recombinant human full length HDAC1 using Fluor-de-Lys as substrate after 60 mins by spectrofluorimetric analysis.
Another data set deals with Histone deacetylase 4 (Homo sapiens, UniProt P56524). The data set is described as follows: Inhibition of recombinant human full length HDAC4 using Fluor-de-Lys as substrate after 60 mins by spectrofluorimetric analysis.
Histone deacetylase 4, sequence (P56524 whole entry): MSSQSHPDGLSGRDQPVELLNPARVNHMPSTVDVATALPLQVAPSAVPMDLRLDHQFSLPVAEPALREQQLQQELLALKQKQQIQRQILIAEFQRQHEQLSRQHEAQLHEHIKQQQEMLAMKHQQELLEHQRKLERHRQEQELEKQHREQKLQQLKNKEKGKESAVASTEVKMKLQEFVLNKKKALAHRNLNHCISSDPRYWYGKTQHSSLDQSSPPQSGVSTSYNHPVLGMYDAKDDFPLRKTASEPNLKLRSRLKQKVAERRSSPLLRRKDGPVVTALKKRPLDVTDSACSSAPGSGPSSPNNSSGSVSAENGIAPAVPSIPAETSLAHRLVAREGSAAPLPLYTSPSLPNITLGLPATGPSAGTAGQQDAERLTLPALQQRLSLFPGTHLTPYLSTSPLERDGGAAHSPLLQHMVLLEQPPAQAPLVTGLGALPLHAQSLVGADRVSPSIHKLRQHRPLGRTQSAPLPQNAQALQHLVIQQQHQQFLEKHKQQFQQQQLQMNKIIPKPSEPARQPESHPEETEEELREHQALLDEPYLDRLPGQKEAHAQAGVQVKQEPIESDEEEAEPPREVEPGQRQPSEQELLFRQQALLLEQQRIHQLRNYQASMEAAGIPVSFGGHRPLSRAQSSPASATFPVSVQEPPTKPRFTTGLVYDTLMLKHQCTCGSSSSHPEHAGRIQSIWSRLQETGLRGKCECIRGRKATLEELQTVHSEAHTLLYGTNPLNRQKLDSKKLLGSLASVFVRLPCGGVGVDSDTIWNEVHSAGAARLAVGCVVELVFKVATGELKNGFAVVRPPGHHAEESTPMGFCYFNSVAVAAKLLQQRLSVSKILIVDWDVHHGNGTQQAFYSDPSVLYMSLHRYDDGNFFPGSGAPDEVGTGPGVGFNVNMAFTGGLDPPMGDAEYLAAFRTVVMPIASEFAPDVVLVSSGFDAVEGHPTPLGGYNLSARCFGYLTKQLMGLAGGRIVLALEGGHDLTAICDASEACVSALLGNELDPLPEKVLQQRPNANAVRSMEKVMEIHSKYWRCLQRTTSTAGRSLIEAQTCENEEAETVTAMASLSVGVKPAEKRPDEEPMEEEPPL
Data set [3] deals with T1, Protein deacetylase HDAC6 (Homo sapiens, UniProt Q9UBN7).
T1 sequence (Q9UBN7 whole entry): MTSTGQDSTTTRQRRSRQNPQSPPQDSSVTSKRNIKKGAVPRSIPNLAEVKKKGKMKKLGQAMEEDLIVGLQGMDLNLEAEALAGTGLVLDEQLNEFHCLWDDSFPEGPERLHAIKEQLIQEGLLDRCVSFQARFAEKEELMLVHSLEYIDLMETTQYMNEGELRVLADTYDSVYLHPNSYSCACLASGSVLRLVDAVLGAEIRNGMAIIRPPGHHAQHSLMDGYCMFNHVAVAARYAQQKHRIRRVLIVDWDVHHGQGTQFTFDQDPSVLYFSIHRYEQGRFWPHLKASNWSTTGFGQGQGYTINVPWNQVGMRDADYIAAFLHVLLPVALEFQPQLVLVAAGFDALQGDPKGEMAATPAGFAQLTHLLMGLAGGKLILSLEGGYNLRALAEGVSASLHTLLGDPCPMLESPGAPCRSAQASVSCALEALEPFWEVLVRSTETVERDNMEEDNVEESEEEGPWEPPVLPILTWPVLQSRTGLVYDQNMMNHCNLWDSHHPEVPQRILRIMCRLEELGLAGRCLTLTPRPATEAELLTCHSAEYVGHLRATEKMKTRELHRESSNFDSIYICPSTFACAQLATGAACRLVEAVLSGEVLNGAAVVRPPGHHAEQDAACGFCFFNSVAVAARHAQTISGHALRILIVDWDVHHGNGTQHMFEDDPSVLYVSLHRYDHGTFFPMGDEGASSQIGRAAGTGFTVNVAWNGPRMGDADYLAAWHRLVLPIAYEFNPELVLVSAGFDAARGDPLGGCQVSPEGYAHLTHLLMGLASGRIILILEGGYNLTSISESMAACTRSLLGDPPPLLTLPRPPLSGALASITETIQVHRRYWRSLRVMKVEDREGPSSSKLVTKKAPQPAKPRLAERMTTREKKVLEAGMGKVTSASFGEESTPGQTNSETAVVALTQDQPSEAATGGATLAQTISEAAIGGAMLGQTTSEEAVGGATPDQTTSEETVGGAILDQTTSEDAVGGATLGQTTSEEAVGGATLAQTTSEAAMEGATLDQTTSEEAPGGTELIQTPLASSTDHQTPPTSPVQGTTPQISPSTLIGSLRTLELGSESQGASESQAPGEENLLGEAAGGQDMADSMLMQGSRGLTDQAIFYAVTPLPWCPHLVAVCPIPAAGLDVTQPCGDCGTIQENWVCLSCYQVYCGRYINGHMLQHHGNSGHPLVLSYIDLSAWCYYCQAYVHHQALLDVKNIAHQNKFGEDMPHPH
Briefly: Inhibition of recombinant human full length HDAC6 using Fluor-de-Lys as substrate after 60 mins by spectrofluorimetric analysis.

For a further data set, the target named is T2, Histone deacetylase 8 (Homo sapiens, UniProt Q9BY41).
T2 sequence (Q9BY41 whole entry): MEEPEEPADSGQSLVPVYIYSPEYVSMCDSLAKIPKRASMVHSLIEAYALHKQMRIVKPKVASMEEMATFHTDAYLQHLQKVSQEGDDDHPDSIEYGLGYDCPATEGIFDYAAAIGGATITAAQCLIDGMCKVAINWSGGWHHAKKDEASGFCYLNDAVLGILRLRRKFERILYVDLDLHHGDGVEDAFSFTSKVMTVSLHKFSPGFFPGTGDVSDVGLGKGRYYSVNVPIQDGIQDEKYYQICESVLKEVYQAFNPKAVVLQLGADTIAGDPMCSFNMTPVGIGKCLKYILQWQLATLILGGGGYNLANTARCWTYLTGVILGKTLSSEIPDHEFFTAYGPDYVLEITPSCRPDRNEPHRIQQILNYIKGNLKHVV
The data set is described as follows: Inhibition of recombinant human full length HDAC8 using Fluor-de-Lys as substrate after 60 mins by spectrofluorimetric analysis.

The test system of data set [4] is PC-3. The data set is described as follows: Antitumor activity against human PC3 cells xenografted in nude mouse assessed as reduction in tumor volume administered ip every other day for 18 days measured twice weekly. Type of data set: functional, organism-based. The gist of the method: (§1)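 Male nude mice were implanted s.c. in the flank with PC3 cells (1 × 10^7 per mouse) mixed with Matrigel. Dosing began at a tumor size of about 100 mm³ and was given i.p. every other day for 18 days. Tumors were measured by caliper twice weekly, and volume was calculated as length × width²/2. %TGI was derived from mean tumor volume against the vehicle group, compared by one-way ANOVA.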

For data set [5], the system named is PC-3. Briefly: Antitumor activity against human PC3 cells xenografted in nude mouse assessed as tumor growth inhibition at 20 mg/kg, ip administered every other day for 18 days measured twice weekly. Type of data set: functional. The following applies: PC-3, ip, 432 h, read-out: TGI. The gist of the method: as §1
Data set [6] has as its system PC-3. Briefly: Antitumor activity against human PC3 cells xenografted in nude mouse assessed as tumor growth inhibition at 40 mg/kg, ip administered every other day for 18 days measured twice weekly. The class given is functional. To be noted: PC-3, ip, 432 h, read-out: TGI. The gist of the method:
as §1

For data set [7], the system named is Mus musculus. The data set is described as follows: Toxicity in nude mouse xenografted with human PC3 cells assessed as weight loss at 20 to 40 mg/kg, ip administered every other day for 18 days. Type of data set: organism-based. To be noted: in vivo, 432 h. The gist of the method: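 Male nude mice carried s.c. PC3 flank xenografts (1 × 10^7 cells with Matrigel). They received i.p. vehicle, 20 mg/kg or 40 mg/kg every other day for 18 days, and body weight (g) was tracked over the study.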

Data set [8] deals with Mus musculus. Briefly: In-vivo inhibition of HDAC in ip dosed nude mouse xenografted with human PC3 cells assessed as upregulation of acetyl-histone 3 expression by hematoxylin/eosin staining based immunohistochemical analysis. The class given is functional, organism-based. The gist of the method: (§2)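 PC3 xenograft tumors were formalin-fixed and paraffin-embedded, then sectioned. Sections were deparaffinized and rehydrated, and endogenous peroxidase was quenched with 3% H2O2. Antigen retrieval used pH 9 buffer at 80°C overnight, followed by blocking with fat-free milk. Primary antibody (acetyl-histone H3, HDAC1 or HDAC2) was applied at 4°C overnight, then secondary antibody, then Mayer's hematoxylin counterstain. Separate sections received H&E staining.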

Data set [9] relates to Mus musculus. The data set is described as follows: Downregulation of HDAC2 expression in nude mouse xenografted with human PC3 cells at 40 mg/kg, ip administered every other day for 18 days measured twice weekly by hematoxylin/eosin staining based immunohistochemical analysis. Type of data set: functional, organism-based. The gist of the method:
as §2

For data set [10], the system named is Mus musculus. Briefly: Effect on HDAC1 expression in nude mouse xenografted with human PC3 cells at 20 and 40 mg/kg, ip administered every other day for 18 days measured twice weekly by hematoxylin/eosin staining based immunohistochemical analysis. The class given is functional, organism-based. The gist of the method:
as §2

Data set [11] is filed under the species Homo sapiens. The following applies: at 1 µM.
The species entered for data set [12] is Homo sapiens. The following applies: at 1 µM. The source holds these as a separate data set.

Histone deacetylase 1, sequence (Q13547 whole entry): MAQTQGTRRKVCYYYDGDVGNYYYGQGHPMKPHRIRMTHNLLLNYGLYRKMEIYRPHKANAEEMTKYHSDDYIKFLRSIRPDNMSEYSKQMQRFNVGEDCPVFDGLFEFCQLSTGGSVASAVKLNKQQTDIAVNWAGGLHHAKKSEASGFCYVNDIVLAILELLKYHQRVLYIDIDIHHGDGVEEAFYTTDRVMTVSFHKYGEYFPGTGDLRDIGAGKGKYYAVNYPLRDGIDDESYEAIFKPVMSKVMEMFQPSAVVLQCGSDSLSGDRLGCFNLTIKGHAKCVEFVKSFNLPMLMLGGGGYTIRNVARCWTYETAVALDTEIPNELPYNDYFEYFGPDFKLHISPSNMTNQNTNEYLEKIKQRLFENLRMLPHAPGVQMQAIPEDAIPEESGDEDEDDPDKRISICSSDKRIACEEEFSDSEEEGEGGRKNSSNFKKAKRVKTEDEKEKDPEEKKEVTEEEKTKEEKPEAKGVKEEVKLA

In data set [1], `O=C(/C=C/c1cccc(S(=O)(=O)NCCc2ccc3[nH]ccc3c2)c1)NO` gave an IC50 of 52.2 nM. Besides, the 50% growth inhibitory concentration (GI50) with PC-3 [2] stood at 330 nM; in the data set on A549 it was 820 nM; with MDA-MB-231, 2470 nM; with ASPC1, 2780 nM.

Regarding `O=C(/C=C/c1ccc(S(=O)(=O)NCCc2ccc3[nH]ccc3c2)cc1)NO`, the IC50 in data set [1] came to 76.1 nM. In addition, the GI50 worked out at 310 nM in the data set on PC-3 [2], 600 nM in the data set with A549, 9910 nM in the data set on MDA-MB-231 and 3970 nM in the data set on ASPC1.

The compound `COc1ccc(S(=O)(=O)n2ccc3c(CCNS(=O)(=O)c4ccc(/C=C/C(=O)NO)cc4)cccc32)cc1` registered a half-maximal inhibitory concentration (IC50) in data set [1] of 60 nM. The GI50 in the data set with PC-3 [2] is 2880 nM; with A549 it was 4350 nM; in the data set on MDA-MB-231, 5850 nM; with ASPC1, 12500 nM.

For `O=C(/C=C/c1cccc(S(=O)(=O)NCCc2cccc3[nH]ccc23)c1)NO`, the midpoint of inhibition in data set [1], the IC50, lay at 30.4 nM. The GI50 worked out at 310 nM in the data set on PC-3 [2], 870 nM with A549, 2060 nM with MDA-MB-231 and 3850 nM in the data set with ASPC1.

On to `Cn1ccc2c(CCNS(=O)(=O)c3ccc(/C=C/C(=O)NO)cc3)cccc21`, for which the IC50 at Histone deacetylase 2 was 0.53 nM; in data set [1] it was 14.3 nM; on Histone deacetylase 1, 1.34 nM; at Histone deacetylase 4 it was greater than 100 nM; in data set [3], 6.8 nM; at Histone deacetylase 8, greater than 100 nM. The GI50 in the data set with PC-3 [2] came to 150 nM; in the data set with A549, 250 nM; with MDA-MB-231, 80 nM; in the data set with ASPC1, 160 nM.

Regarding `O=C(/C=C/c1ccc(S(=O)(=O)NCCc2cccc3[nH]ccc23)cc1)NO`, the half-inhibitory concentration (IC50) on Histone deacetylase 2 is 0.9 nM; in data set [1], 8.56 nM; on Histone deacetylase 1, 1.28 nM; on Histone deacetylase 4, greater than 100 nM; in data set [3], 8.32 nM; on Histone deacetylase 8 it was greater than 100 nM. Moreover, the GI50 in the data set on PC-3 [2] came out at 140 nM; in the data set with A549 it was 250 nM; in the data set with MDA-MB-231, 320 nM; with ASPC1, 240 nM. In addition, the values for the Activity result with PC-3 [4], with Mus musculus [7] and with Mus musculus [8] were “Dose-dependent effect”, “Non-Toxic” and “Dose-dependent effect”, respectively. Also, the inhibition in vivo at 20 mg/kg in the data set with PC-3 [5] came to 51.6%. In addition, in the data set with PC-3 [6], the inhibition in vivo at 40 mg/kg is 62.2%. Moreover, the result in the data set with Mus musculus [9] was Active. For the same compound, in the data set with Mus musculus [10], the result was inactive. The inhibition entry in the data set filed under Homo sapiens [11] and in the data set filed under Homo sapiens [12] was “Active” each time.

In the case of `O=C(/C=C/c1ccc(S(=O)(=O)NCc2cccc3[nH]ccc23)cc1)NO`, in data set [1], the IC50 is 7.17 nM. Further, the GI50 was 860 nM in the data set with PC-3 [2], 1650 nM with A549, 3550 nM in the data set with MDA-MB-231 and 4560 nM with ASPC1.

On to `Nc1ccccc1NC(=O)c1ccc(CNC(=O)OCc2cccnc2)cc1` [ENTINOSTAT], for which the 50% inhibitory concentration (IC50) in [1] is greater than 1000 nM. Besides, the GI50 worked out at 430 nM in the data set with PC-3 [2], 5760 nM in the data set with A549, 1410 nM with MDA-MB-231 and 6900 nM in the data set with ASPC1.

In [1], `O=C(/C=C/c1ccc(S(=O)(=O)Nc2cccc3[nH]ccc23)cc1)NO` showed an IC50 greater than 1000 nM. Further, the GI50 in the data set on PC-3 [2] is 3490 nM; with A549 it was greater than 10000 nM; in the data set with MDA-MB-231, greater than 10000 nM; with ASPC1, greater than 10000 nM.

`O=C(CCCCCCC(=O)Nc1ccccc1)NO` [VORINOSTAT] came in with an IC50 in data set [1] of 131 nM.

In the case of `O=C(/C=C/c1cccc(S(=O)(=O)Nc2ccccc2)c1)NO` [BELINOSTAT], the IC50 in data set [1] is 81 nM; on Histone deacetylase 4 it was greater than 1000 nM. For the same compound, the GI50 in the data set with PC-3 [2] is 310 nM; with A549 it was 230 nM; with MDA-MB-231, 280 nM; with ASPC1, 650 nM.

The record behind these values is ChEMBL document CHEMBL4020709, “4-Indolyl-N-hydroxyphenylacrylamides as potent HDAC class I and IIB inhibitors in vitro and in vivo” (Eur J Med Chem, 2017).
